Assay [1] is described as follows: Her2 expression decrease, cell viability multiplex – SKBR3 breast tumor cells, AlphaScreen, ATP viability, primary screen (AID 461;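 active means Her2 level under about 52% in both replicate screens, with viability over 70% of control, limit read from the data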;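 on Her2 level: lower value means less Her2 protein in the cells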;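 on viability: percent of carrier control wells set as 100% viability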). Particulars: SKBR3 Her2 protein level, 18-24 h, measured here: SKBR3 viability, ATP luminescence, at 10 µM.
Assay [2] addresses Receptor tyrosine-protein kinase erbB-2 (Homo sapiens) (UniProt P04626). The assay is described as above. Particulars: 18-24 h, at 10 µM, stronger effect = lower value.
A short description of assay [3]: reduced viability of SK-BR-3 breast cancer cells – cell-based, 24 h, human, pilot screen (AID 572).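 Further: compound exposure lasted between 18 and 24 h rather than exactly 24 h; 100% = carrier-treated control wells.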 The settings on record: SK-BR-3 viability, CellTiter-Glo luminescence, at 10 µM, stronger effect = lower value. On the technique in general: Cellular ATP, detected with luciferase, serves as a proxy for viable cell number.
A short description of assay [4]: HUVEC growth inhibition – cell-based, human, primary screen (AID 575;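 active means viability at or below 30% in both replicate assays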;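 further: 100% = median of untreated cell wells with 0.1% DMSO on each plate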). Particulars: HUVEC proliferation, CellTiter-Glo luminescence, 72 h; at 10 µM; stronger effect = lower value. Summed up: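 Assay system: primary human umbilical vein endothelial cells / Buffer or medium: endothelial basal medium with 2% FBS plus growth supplements / Compound dosing: one dose, 10 µM final, 0.1% DMSO / Timing: 72 h treatment at 37 °C / Signal: CTG luminescence / Benchmarks: 32 DMSO-only cell-control wells (high), 32 MePR drug-control wells (low) per plate / Plate: collagen-coated 384-well format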

A short description of assay [5]: H69AR cell proliferation blockers – human, duplicate replicates, primary screen (AID 580;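 active means viability at or under a set limit in both replicates, limit being median viability minus 3 SD, cut at about 48% in these data, passing the limit was not always enough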;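 further: 100% = mean luminescence of untreated wells and 0% = no signal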). The settings on record: H69AR lung tumor cells viability, ATP luminescence, 72 h; at 10 µM; stronger effect = lower value.
The nature of assay [6]: MRP1 drug-resistance reversers in H69AR cells – cell-based, doxorubicin co-treatment, pilot screen (AID 601;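 active means viability loss from added drug above about 55%, and viability with drug at most 40%, in both replicates, limit read from the data, passing the limit was not always enough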). The settings on record: CellTiter-Glo, 72 h, at 10 µM; for differential viability (reversal): stronger effect = higher value.
Assay [7] is described as follows: yeast transport mutant growth inhibition pilot in 384-well plates, post-Golgi transport modulator project (AID 636; in the data active means inhibition above about 31%). The settings on record: absorbance 615 nm, about 18 h, stronger effect = higher value.
Assay [8] is described as follows: growth suppression of yeast trafficking mutant, preliminary HTS, modulators of trafficking downstream of Golgi apparatus project, 1536-format plate, OD 615 nm (AID 637; in the data active means inhibition above about 30%). Particulars: yeast transport mutant growth, absorbance 615 nm, 18 h; stronger effect = higher value.
Where [9] appears, read: H69AR cells + 2 uM doxorubicin, measured here: viability with 2 uM doxorubicin, stronger effect = lower value.
The mark [10] stands for this setting: H69AR cells, compound alone cytotoxicity.

A word on the viability: it is a read-out of living cells in per cent, often relative to untreated cells. The term inhibition denotes the relative decrease from the control value, in per cent.

SMILES strings stand for the structures. Calls of active or inactive are those of the source.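 How the source made its calls, unless noted: active means viability at or below 10% of carrier control in both of two separate runs; inconclusive means viability at or below 10% in only one of the two runs; inactive means the rest.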

Sequence of Receptor tyrosine-protein kinase erbB-2 (Homo sapiens) (P04626 whole entry, looked up): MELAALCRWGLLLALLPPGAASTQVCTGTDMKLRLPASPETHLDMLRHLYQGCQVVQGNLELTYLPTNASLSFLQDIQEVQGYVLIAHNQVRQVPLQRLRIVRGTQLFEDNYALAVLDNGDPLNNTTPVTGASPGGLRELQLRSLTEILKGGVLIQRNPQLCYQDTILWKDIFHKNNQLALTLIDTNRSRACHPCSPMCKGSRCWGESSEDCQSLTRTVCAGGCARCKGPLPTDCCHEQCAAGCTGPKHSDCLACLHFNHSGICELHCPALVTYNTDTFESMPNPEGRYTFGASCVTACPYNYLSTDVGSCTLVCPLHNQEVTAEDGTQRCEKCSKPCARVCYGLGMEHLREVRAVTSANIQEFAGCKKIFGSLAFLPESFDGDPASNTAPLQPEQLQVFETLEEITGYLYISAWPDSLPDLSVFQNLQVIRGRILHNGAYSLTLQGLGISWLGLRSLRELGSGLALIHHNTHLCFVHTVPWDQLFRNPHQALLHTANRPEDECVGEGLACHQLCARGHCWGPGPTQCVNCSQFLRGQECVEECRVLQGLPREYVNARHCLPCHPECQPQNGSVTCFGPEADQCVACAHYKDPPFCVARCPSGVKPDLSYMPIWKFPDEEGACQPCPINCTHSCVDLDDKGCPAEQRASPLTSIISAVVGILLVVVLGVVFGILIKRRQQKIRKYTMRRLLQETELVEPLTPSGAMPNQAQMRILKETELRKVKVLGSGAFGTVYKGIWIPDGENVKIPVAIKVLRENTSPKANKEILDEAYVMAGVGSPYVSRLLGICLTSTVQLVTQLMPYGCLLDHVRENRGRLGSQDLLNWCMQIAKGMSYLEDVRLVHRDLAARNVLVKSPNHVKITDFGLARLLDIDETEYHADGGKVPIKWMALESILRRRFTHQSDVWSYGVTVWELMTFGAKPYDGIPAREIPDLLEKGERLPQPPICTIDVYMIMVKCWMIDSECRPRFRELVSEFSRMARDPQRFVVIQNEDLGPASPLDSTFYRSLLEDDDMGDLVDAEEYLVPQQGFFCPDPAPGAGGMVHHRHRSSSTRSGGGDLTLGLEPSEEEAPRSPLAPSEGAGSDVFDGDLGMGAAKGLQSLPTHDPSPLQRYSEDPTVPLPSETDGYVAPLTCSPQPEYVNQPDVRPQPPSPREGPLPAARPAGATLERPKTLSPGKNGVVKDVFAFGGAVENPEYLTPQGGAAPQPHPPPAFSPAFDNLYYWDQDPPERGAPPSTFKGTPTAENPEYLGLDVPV

In the case of `CC1CC(=O)C2=C(C1)OC(N)=C(C#N)C2c1coc2ccccc2c1=O` (stereo not given), the viability in assay [1] is 108%; in assay [3], 108% (inactive); in assay [4] it was 95.1% (inactive); in assay [5], 97.3% (inactive); in assay [6] (setting [9]), 86.7%; in assay [6] (setting [10]), 97.3%. In addition, the Her2 level in assay [2] was 88.5% (inactive). Moreover, in assay [6] (H69AR cells + 2 uM doxorubicin), the differential viability (reversal) was 10.6% (inactive). For the same compound, the inhibition in assay [7] is -7.33% (inactive); in assay [8], 2.26% (inactive).
Consider `CCSc1nnc(NC(=O)CCNS(=O)(=O)c2cc(Br)cnc2N)s1`, for which the viability is 79.5% in assay [1]; 79.5% (inactive) in assay [3]; 76.8% (inactive) in assay [4]; 107% (inactive) in assay [5]; 106% in assay [6] (setting [9]); 107% in assay [6] (setting [10]). The Her2 level in assay [2] is 107% (inactive). The differential viability (reversal) in assay [6] (H69AR cells + 2 uM doxorubicin) was 1.07% (inactive). Further, the inhibition in assay [7] is -1.04% (inactive); in assay [8], -0.82% (inactive).
Turning to `COC(=O)c1cc2oc(C)cc2n1CC(=O)N(C)c1ccccc1`, the viability in assay [1] was 93%; in assay [3], 93% (inactive); in assay [4], 83.2% (inactive); in assay [5], 95.4% (inactive); in assay [6] (setting [9]), 88%; in assay [6] (setting [10]) it was 95.4%. Moreover, the Her2 level in assay [2] is 92.5% (inactive). In addition, the differential viability (reversal) in assay [6] (H69AR cells + 2 uM doxorubicin) is 7.45% (inactive). The inhibition in assay [7] is -1.92% (inactive); in assay [8] it was -2.17% (inactive).
On to `CCOc1ccc(-n2cc(C(=O)Nc3cccc(C)n3)c3cc(OC)c(OC)cc3c2=O)cc1`, for which the viability is 110% in assay [1]; 110% (inactive) in assay [3]; 71.8% (inactive) in assay [4]; 64.4% (inactive) in assay [5]; 76.2% in assay [6] (setting [9]); 64.4% in assay [6] (setting [10]). For the same compound, the Her2 level in assay [2] was 91% (inactive). Also, in assay [6] (H69AR cells + 2 uM doxorubicin), the differential viability (reversal) was -11.8% (inactive). Further, the results for the inhibition in assay [7] and in assay [8] were -5.47% (inactive) and 4.43% (inactive), respectively.
Regarding `CCC(c1nnnn1CCOC)N(Cc1ccc(C)cc1)Cc1cc2cc(OC)ccc2[nH]c1=O` (stereo not given), the viability in assay [1] was 115%; in assay [3], 115% (inactive); in assay [4], 71.9% (inactive); in assay [5], 72.5% (inactive); in assay [6] (setting [9]) it was 64.7%; in assay [6] (setting [10]) it was 72.5%. For the same compound, the Her2 level in assay [2] was 89% (inactive). In assay [6] (H69AR cells + 2 uM doxorubicin), the differential viability (reversal) was 7.76% (inactive). Further, the inhibition in assay [7] is -3.03% (inactive); in assay [8] it was -1.77% (inactive).
`Cc1sc2nc(CN3CCN(S(=O)(=O)c4cccc5nonc45)CC3)[nH]c(=O)c2c1C`: the viability is 102% in assay [1]; 102% (inactive) in assay [3]; 66.4% (inactive) in assay [4]; 87.9% (inactive) in assay [5]; 78.4% in assay [6] (setting [9]); 87.9% in assay [6] (setting [10]). For the same compound, the Her2 level in assay [2] is 93.5% (inactive). For the same compound, the differential viability (reversal) in assay [6] (H69AR cells + 2 uM doxorubicin) was 9.52% (inactive). Further, the inhibition in assay [7] is -6.05% (inactive); in assay [8] it was 0.5% (inactive).
On to `CCCCn1nc(C(=O)N2CCc3ccccc32)c2ccccc2c1=O`, for which the viability is 81.5% in assay [1]; 81.5% (inactive) in assay [3]; 91.8% (inactive) in assay [4]; 93.9% (inactive) in assay [5]; 105% in assay [6] (setting [9]); 93.9% in assay [6] (setting [10]). In assay [2], the Her2 level is 110% (inactive). In addition, the differential viability (reversal) in assay [6] (H69AR cells + 2 uM doxorubicin) is -11.2% (inactive). Also, the inhibition is -0.4% (inactive) in assay [7] and -10.6% (inactive) in assay [8].
In the case of `CCN(CC)Cc1nc2c(c(=O)[nH]1)C1(CCCCC1)Cc1ccccc1-2`, the viability in assay [1] is 87%; in assay [3], 87% (inactive); in assay [4], 93.6% (inactive); in assay [5], 72.8% (inactive); in assay [6] (setting [9]) it was 91.7%; in assay [6] (setting [10]), 72.8%. Besides, the Her2 level in assay [2] is 82.5% (inactive). Further, in assay [6] (H69AR cells + 2 uM doxorubicin), the differential viability (reversal) was -18.9% (inactive). In addition, the inhibition in assay [7] was -5.07% (inactive); in assay [8], 0.16% (inactive).
Consider `CC1(C)Cc2noc(N)c2C(C)(C)N1O`, for which the viability in assay [1] is 121%; in assay [3], 121% (inactive); in assay [4], 89.5% (inactive); in assay [5] it was 95.6% (inactive); in assay [6] (setting [9]), 80.8%; in assay [6] (setting [10]) it was 95.6%. In addition, the Her2 level in assay [2] was 91% (inactive). For the same compound, the differential viability (reversal) in assay [6] (H69AR cells + 2 uM doxorubicin) is 14.8% (inactive). In addition, the inhibition in assay [7] is -4.61% (inactive); in assay [8] it was 2.7% (inactive).
Consider `Cc1cccc2cc(COC(=O)C(C)(C)C)c(=O)[nH]c12`, for which the viability is 95.5% in assay [1]; 95.5% (inactive) in assay [3]; 108% (inactive) in assay [4]; 97.6% (inactive) in assay [5]; 95% in assay [6] (setting [9]); 97.6% in assay [6] (setting [10]). Moreover, the Her2 level in assay [2] was 91.5% (inactive). For the same compound, the differential viability (reversal) in assay [6] (H69AR cells + 2 uM doxorubicin) was 2.58% (inactive). Also, the figures for the inhibition in assay [7] and in assay [8] were 0.13% (inactive) and 5.17% (inactive), respectively.
Take `Cc1ccc(CCNC(=O)C2CCCN(S(=O)(=O)c3cnc[nH]3)C2)cc1` (stereo not given): the viability in assay [1] was 102%; in assay [3] it was 102% (inactive); in assay [4] it was 101% (inactive); in assay [5], 101% (inactive); in assay [6] (setting [9]), 94%; in assay [6] (setting [10]), 101%. Further, the Her2 level in assay [2] is 121% (inactive). Besides, the differential viability (reversal) in assay [6] (H69AR cells + 2 uM doxorubicin) is 6.71% (inactive). In addition, the inhibition in assay [7] is -0.8% (inactive); in assay [8] it was -2.17% (inactive).
Regarding `O=C(CSc1nnc(Cn2nnc(-c3ccccc3)n2)n1-c1ccccc1)Nc1ccc(F)cc1`, the viability in assay [1] was 91%; in assay [3], 91% (inactive); in assay [4], 64.1% (inactive); in assay [5], 75.7% (inactive); in assay [6] (setting [9]), 71.8%; in assay [6] (setting [10]), 75.7%. The Her2 level in assay [2] is 82% (inactive). Also, in assay [6] (H69AR cells + 2 uM doxorubicin), the differential viability (reversal) is 3.96% (inactive). The results for the inhibition in assay [7] and in assay [8] were -1.45% (inactive) and 13.4% (inactive), respectively.
As for `O=C(Nc1ccccc1)c1cccnc1N1CCOCC1`, the viability in assay [1] was 94%; in assay [3] it was 94% (inactive); in assay [4] it was 105% (inactive); in assay [5], 102% (inactive); in assay [6] (setting [9]) it was 84.1%; in assay [6] (setting [10]) it was 102%. The Her2 level in assay [2] was 80% (inactive). The differential viability (reversal) in assay [6] (H69AR cells + 2 uM doxorubicin) is 18.2% (inactive). For the same compound, the inhibition was -0.92% (inactive) in assay [7] and -2.73% (inactive) in assay [8].
As to `COc1ccccc1-c1cc(C(=O)NCCCn2ccnc2)no1`, the viability in assay [1] was 82%; in assay [3] it was 82% (inactive); in assay [4], 88.5% (inactive); in assay [5] it was 97.4% (inactive); in assay [6] (setting [9]), 83.1%; in assay [6] (setting [10]) it was 97.4%. The Her2 level in assay [2] is 80% (inactive). Besides, the differential viability (reversal) in assay [6] (H69AR cells + 2 uM doxorubicin) was 14.3% (inactive). Moreover, the values for the inhibition in assay [7] and in assay [8] were -7.03% (inactive) and -2.17% (inactive), respectively.
On to `CCOC(=O)C(C)(C)Sc1nc2c(cnn2-c2ccc(C)cc2)c(=O)[nH]1`, for which the viability is 99% in assay [1]; 99% (inactive) in assay [3]; 90.4% (inactive) in assay [4]; 79.9% (inactive) in assay [5]; 96.3% in assay [6] (setting [9]); 79.9% in assay [6] (setting [10]). Besides, the Her2 level in assay [2] was 100% (inactive). The differential viability (reversal) in assay [6] (H69AR cells + 2 uM doxorubicin) was -16.5% (inactive). Further, the values for the inhibition in assay [7] and in assay [8] were -1.95% (inactive) and -0.79% (inactive), respectively.
Take `CCNC(=O)CC(=O)Nc1ccccc1C(=O)O`: the viability in assay [1] was 104%; in assay [3] it was 104% (inactive); in assay [4], 125% (inactive); in assay [5], 103% (inactive); in assay [6] (setting [9]), 96.9%; in assay [6] (setting [10]), 103%. The Her2 level in assay [2] was 99.5% (inactive). Besides, in assay [6] (H69AR cells + 2 uM doxorubicin), the differential viability (reversal) was 5.93% (inactive). For the same compound, the inhibition was -5.95% (inactive) in assay [7] and -2.67% (inactive) in assay [8].

The values are drawn from PubChem BioAssay.
